How the values were obtained:
[1] = target: 11-beta-hydroxysteroid dehydrogenase 1 (Mus musculus, UniProt P50172); assay: Inhibition of mouse microsomal 11beta-HSD1 overexpressed in HEK293 cells using [3H]-cortisone as substrate assessed as formation of [3H]-cortisol using [3H]cortisone by scintillation proximity assay in presence of NADPH
[2] = target: T1, 11-beta-hydroxysteroid dehydrogenase 1 (Homo sapiens, UniProt P28845); assay: Inhibition of human microsomal 11beta-HSD1 overexpressed in HEK293 cells using [3H]-cortisone as substrate assessed as formation of [3H]-cortisol at 10 uM using [3H]cortisone by scintillation proximity assay in presence of NADPH
In short: (§1)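 Human or mouse 11β-HSD1 inhibition measured in vitro by scintillation proximity assay (SPA). Every isolate was first screened at a single concentration of 10 μM. […] Glycyrrhetinic acid served as the positive control. Other assay conditions follow an earlier report.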
Target sequence in this assay (P28845 whole entry, looked up): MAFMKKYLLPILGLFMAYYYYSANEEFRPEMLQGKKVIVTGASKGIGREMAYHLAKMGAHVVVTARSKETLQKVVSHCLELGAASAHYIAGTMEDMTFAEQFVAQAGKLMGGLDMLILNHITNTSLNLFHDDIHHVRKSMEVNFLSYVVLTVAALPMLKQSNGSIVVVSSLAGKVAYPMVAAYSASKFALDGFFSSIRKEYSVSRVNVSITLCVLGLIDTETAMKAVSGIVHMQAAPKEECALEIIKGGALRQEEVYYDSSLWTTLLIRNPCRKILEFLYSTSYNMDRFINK

[3] = target: T1, 11-beta-hydroxysteroid dehydrogenase 1; assay: Inhibition of human microsomal 11beta-HSD1 overexpressed in HEK293 cells using [3H]-cortisone as substrate assessed as formation of [3H]-cortisol using [3H]cortisone by scintillation proximity assay in presence of NADPH
Target sequence in this assay (P28845 whole entry): as the sequence (P28845 whole entry, looked up) above

[4] = target: 11-beta-hydroxysteroid dehydrogenase 1 (Mus musculus) (UniProt P50172); assay: Inhibition of mouse microsomal 11beta-HSD1 overexpressed in HEK293 cells using [3H]-cortisone as substrate assessed as formation of [3H]-cortisol at 10 uM using [3H]cortisone by scintillation proximity assay in presence of NADPH; in short: as §1
Sequence of 11-beta-hydroxysteroid dehydrogenase 1 (Mus musculus) (P50172 whole entry, looked up): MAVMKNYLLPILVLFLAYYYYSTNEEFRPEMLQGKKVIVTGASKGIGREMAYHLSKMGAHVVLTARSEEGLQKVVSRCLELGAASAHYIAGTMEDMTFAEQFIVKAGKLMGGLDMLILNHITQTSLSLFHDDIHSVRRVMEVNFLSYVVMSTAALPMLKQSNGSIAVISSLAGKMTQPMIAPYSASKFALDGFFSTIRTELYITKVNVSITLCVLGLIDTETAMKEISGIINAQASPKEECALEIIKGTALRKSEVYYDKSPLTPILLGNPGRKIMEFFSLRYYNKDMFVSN

Sequence of 11-beta-hydroxysteroid dehydrogenase 1 (Mus musculus, UniProt P50172) (P50172 whole entry): as the sequence (P50172 whole entry, looked up) above

Row | Compound | IC50 ([1]; read-out: IC50) [µM] | inhibition [2] [%] | IC50 [3] [µM] | inhibition [4] [%] | IC50 ([1]; hek293)
1 | C[C@@H]([C@@H]1O[C@@H]1C(O)C(C)(C)O)[C@@H]1CC[C@]2(C)C3=CC[C@H]4C(C)(C)[C@H](O)CC[C@]4(C)[C@H]3CC[C@@]12C (stereo partly specified) | 1.2 | > 50 | 1.9 | > 50 | –
2 | C[C@@H](C[C@@H](O)[C@@H]1OC1(C)C)[C@H]1CC[C@@]2(C)C3=CC[C@H]4C(C)(C)[C@@H](O)CC[C@]4(C)[C@H]3CC[C@]12C | 3.8 | < 50 | – | > 50 | –
3 | C[C@@H](C[C@@H](O)[C@H](O)C(C)(C)O)[C@@H]1CC[C@]2(C)C3=CC[C@H]4C(C)(C)C(=O)CC[C@]4(C)[C@H]3CC[C@@]12C | 0.88 | < 50 | – | > 50 | –
4 | CC(=O)O[C@H]1C[C@@]2(C)[C@H](c3ccoc3)C[C@H]3O[C@]32[C@]2(C)C(=O)C(O)=C3C(C)(C)C(=O)C=C[C@]3(C)[C@@H]12 | – | > 50 | 9.9 | – | Not Active
5 | C[C@@H](C[C@@H](O)[C@@H]1OC1(C)C)[C@H]1CC[C@@]2(C)C3=CC[C@H]4C(C)(C)C(=O)CC[C@]4(C)[C@H]3CC[C@]12C | 0.69 | < 50 | – | > 50 | –

— ChEMBL document CHEMBL4477167, “Limonoids and Triterpenoids as 11β-HSD1 Inhibitors from Walsura robusta” (J Nat Prod, 2016)
